Data reported in ChEMBL document CHEMBL1806466, “2-Amino-4-methyl-5-phenylethyl substituted-7-N-benzyl-pyrrolo[2,3-d]pyrimidines as novel antitumor antimitotic agents that also reverse tumor resistance” (Bioorg Med Chem, 2011).
Activity calls are given as the source filed them. No cut-off for these calls is given here.

What was measured:
MCF7 [1] = experiment: Cytotoxic activity against drug-sensitive Pgp-, MRP1-deficient human MCF7 cells after 48 hrs by sulforhodamine B assay; conditions: MCF7, 48 h
NCI-H522 = experiment: Antitumor activity against human NCI-H522 cells after 48 hrs by sulforhodamine B assay; type: functional; conditions: NCI-H522, 48 h
Outline: (§1)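 NCI-60 screen, adherent lines: grown in RPMI 1640 with 5% FBS and 2 mM L-glutamine. Seeded at 5,000–40,000 cells/well by doubling time and preincubated 24 h at 37 °C, 5% CO2, with time-zero plates TCA-fixed. Five concentrations (10-fold or half-log) given for 48 h. Fixed with cold TCA (10% final), then SRB-stained and read at A515. GI50 is 50% reduction of net protein increase versus control.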

NCI/ADR = experiment: Reversal of Pgp-mediated multidrug resistance in human NCI/ADR cells assessed as enhancement of cytotoxicity of vinblastine after 48 hrs by sulforhodamine B assay; type: cell-based
Outline: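 NCI/ADR cells plated at ~15% confluency and allowed 24 h to attach. […] Survival by SRB binding, each value the mean of three wells, with ethanol solvent controls. Pgp Antagonism Score = % survival without vinblastine / % survival with vinblastine.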

LOX IMVI = experiment: Antitumor activity against human LOXIMVI cells after 48 hrs by sulforhodamine B assay; type: functional
Outline: as §1

MCF7 [2] = experiment: Resistance factor, ratio of IC50 for Pgp-deficient human MCF7/VP cells expressing MRP1 in absence of vincristine to IC50 for drug sensitive human MCF7 cells in presence of 1 nM vincristine
786-0 = experiment: Antitumor activity against human 786-0 cells after 48 hrs by sulforhodamine B assay; type: functional; conditions: 786-0, 48 h
Outline: as §1

K562 = experiment: Antitumor activity against human K562 cells after 48 hrs by sulforhodamine B assay; type: functional; conditions: K562, 48 h
Outline: (§2)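 NCI-60 screen, suspension lines: grown in RPMI 1640 with 5% FBS and 2 mM L-glutamine. Seeded at 5,000–40,000 cells/well and preincubated 24 h at 37 °C, 5% CO2, with time-zero plates fixed. Five concentrations (10-fold or half-log) given for 48 h. Settled cells fixed with 80% TCA (16% final), then SRB-stained and read at 515 nm. GI50 is from the net growth relative to time zero and control.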

HOP-92 = experiment: Antitumor activity against human HOP92 cells after 48 hrs by sulforhodamine B assay; type: functional; conditions: HOP-92, 48 h
Outline: as §1

A498 = experiment: Antitumor activity against human A498 cells after 48 hrs by sulforhodamine B assay; type: functional; conditions: A498, 48 h
Outline: as §1

SK-MEL-28 = experiment: Antitumor activity against human SK-MEL-28 cells after 48 hrs by sulforhodamine B assay; type: functional; conditions: SK-MEL-28, 48 h
Outline: as §1

NCI-H226 = experiment: Antitumor activity against human NCI-H226 cells after 48 hrs by sulforhodamine B assay; type: functional; conditions: NCI-H226, 48 h
Outline: as §1

RPMI-8226 = experiment: Antitumor activity against human RPMI8226 cells after 48 hrs by sulforhodamine B assay; type: functional; conditions: RPMI-8226, 48 h
Outline: as §2

UO-31 = experiment: Antitumor activity against human UO31 cells after 48 hrs by sulforhodamine B assay; type: functional; conditions: UO-31, 48 h
Outline: (§3)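 NCI-60 panel lines grown in RPMI 1640 with 5% FBS and 2 mM L-glutamine. Cells plated at 5,000–40,000/well by doubling time, given 24 h before drug, then exposed to five concentrations for 48 h at 37 °C. Time-zero plates fixed with TCA. Cells fixed with TCA, stained with 0.4% SRB, read at 515 nm. GI50 = 50% reduction in net protein increase versus control.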

MDA-MB-468 = experiment: Antitumor activity against human MDA-MB-468 cells after 48 hrs by sulforhodamine B assay; type: functional; conditions: MDA-MB-468, 48 h
Outline: as §1

SN12C = experiment: Antitumor activity against human SN12C cells after 48 hrs by sulforhodamine B assay; type: functional
Outline: as §1

NCI-H460 = experiment: Antitumor activity against human NCI-H460 cells after 48 hrs by sulforhodamine B assay; type: functional; conditions: NCI-H460, 48 h
Outline: as §1

SR = experiment: Antitumor activity against human SR cells after 48 hrs by sulforhodamine B assay; type: functional
Outline: as §2

COLO 205 = experiment: Antitumor activity against human COLO205 cells after 48 hrs by sulforhodamine B assay; type: functional; conditions: COLO 205, 48 h
Outline: as §1

SF-539 = experiment: Antitumor activity against human SF539 cells after 48 hrs by sulforhodamine B assay; type: functional; conditions: SF-539, 48 h
Outline: as §1

UACC-257 = experiment: Antitumor activity against human UACC257 cells after 48 hrs by sulforhodamine B assay; type: functional; conditions: UACC-257, 48 h
Outline: as §3

M14 = experiment: Antitumor activity against human M14 cells after 48 hrs by sulforhodamine B assay; type: functional; conditions: M14, 48 h
Outline: as §1

MCF7 [3] = experiment: Antitumor activity against human MCF7 cells after 48 hrs by sulforhodamine B assay; type: functional; conditions: MCF7, 48 h
Outline: as §1

SK-MEL-2 = experiment: Antitumor activity against human SK-MEL-2 cells after 48 hrs by sulforhodamine B assay; type: functional; conditions: SK-MEL-2, 48 h
Outline: as §1

SNB-19 = experiment: Antitumor activity against human SNB19 cells after 48 hrs by sulforhodamine B assay; type: functional; conditions: SNB-19, 48 h
Outline: as §1

SF-268 = experiment: Antitumor activity against human SF268 cells after 48 hrs by sulforhodamine B assay; type: functional; conditions: SF-268, 48 h
Outline: as §1

KM12 = experiment: Antitumor activity against human KM12 cells after 48 hrs by sulforhodamine B assay; type: functional; conditions: KM12, 48 h
Outline: as §1

HCC 2998 = experiment: Antitumor activity against human HCC2998 cells after 48 hrs by sulforhodamine B assay; type: functional; conditions: HCC 2998, 48 h
Outline: as §1

NCI-H322M = experiment: Antitumor activity against human NCI-H322M cells after 48 hrs by sulforhodamine B assay; type: functional
Outline: as §1

OVCAR-3 = experiment: Antitumor activity against human OVCAR3 cells after 48 hrs by sulforhodamine B assay; type: functional; conditions: OVCAR-3, 48 h
Outline: as §1

PC-3 = experiment: Antitumor activity against human PC3 cells after 48 hrs by sulforhodamine B assay; type: functional; conditions: PC-3, 48 h
Outline: as §1

MDA-MB-435 = experiment: Antitumor activity against human MDA-MB-435 cells after 48 hrs by sulforhodamine B assay; type: functional; conditions: MDA-MB-435, 48 h
Outline: as §1

Hs-578T = experiment: Antitumor activity against human Hs578T cells after 48 hrs by sulforhodamine B assay; type: functional
Outline: as §1

SK-OV-3 = experiment: Antitumor activity against human SKOV3 cells after 48 hrs by sulforhodamine B assay; type: functional; conditions: SK-OV-3, 48 h
Outline: as §1

Bos taurus = species: Bos taurus; experiment: Effect on bovine brain microtubule depolymerization assessed as decrease in absorbance at wavelength 340 nm after 15 mins
Outline: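 Bovine brain tubulin purified by three assembly/disassembly cycles followed by ion exchange. Tubulin at 2.5 mg/mL […] in 1 M glutamate, pH 6.6, with 4% DMSO, preincubated with compound at 0 °C for 15 min. 0.5 mM GTP then added and samples warmed to 37 °C. A340 monitored about 60 min.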

UACC-62 = experiment: Antitumor activity against human UACC62 cells after 48 hrs by sulforhodamine B assay; type: functional; conditions: UACC-62, 48 h
Outline: as §3

MOLT-4 = experiment: Antitumor activity against human MOLT4 cells after 48 hrs by sulforhodamine B assay; type: functional; conditions: MOLT-4, 48 h
Outline: as §2

## COc1cc(CCc2cn(Cc3ccccc3)c3nc(N)nc(C)c23)c(OC)c(OC)c1OC
MCF7 [1]
  IC50: 24 µM
NCI-H522
  GI50: 6.05 µM
NCI/ADR
  Activity: Active
LOX IMVI
  GI50: 5.29 µM
MCF7 [2]
  Ratio IC50: 0.37
786-0
  GI50: 4.5 µM
K562
  GI50: 2.48 µM
HOP-92
  GI50: 1.39 µM
A498
  GI50: 2.25 µM
SK-MEL-28
  GI50: 4.05 µM
NCI-H226
  GI50: 4.27 µM
RPMI-8226
  GI50: 1.69 µM
UO-31
  GI50: 5.37 µM
MDA-MB-468
  GI50: 2.82 µM
SN12C
  GI50: 6.86 µM
NCI-H460
  GI50: 2.81 µM
SR
  GI50: 2.35 µM
COLO 205
  GI50: 2.8 µM
SF-539
  GI50: 1.86 µM
UACC-257
  GI50: 10.4 µM
M14
  GI50: 3.33 µM
MCF7 [3]
  GI50: 1.05 µM
SK-MEL-2
  GI50: 5.09 µM
SNB-19
  GI50: 4.68 µM
SF-268
  GI50: 4.4 µM
KM12
  GI50: 3.33 µM
HCC 2998
  GI50: 5.89 µM
NCI-H322M
  GI50: 6.92 µM
OVCAR-3
  GI50: 1.2 µM
PC-3
  GI50: 3.08 µM
MDA-MB-435
  GI50: 0.34 µM
Hs-578T
  GI50: 2.46 µM
SK-OV-3
  GI50: 2.98 µM
Bos taurus
  Activity: Active
UACC-62
  GI50: 2.13 µM
MOLT-4
  GI50: 3.96 µM
